Screens (PubChem BioAssay)
Not all results are given here.
HKDC1 activator – HKDC1 (human) hexokinase activation. Q2TB90. activity change, negative = activation, % at 20 µM. recombinant HKDC1, G6PDH/diaphorase resazurin fluorescence; active compounds read low. AID 493187. actives 0.056% (n = 340,000);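 active means activation of 40% or more at 20 µM, a change of -40% or lower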
Target sequence (Q2TB90 whole entry, looked up): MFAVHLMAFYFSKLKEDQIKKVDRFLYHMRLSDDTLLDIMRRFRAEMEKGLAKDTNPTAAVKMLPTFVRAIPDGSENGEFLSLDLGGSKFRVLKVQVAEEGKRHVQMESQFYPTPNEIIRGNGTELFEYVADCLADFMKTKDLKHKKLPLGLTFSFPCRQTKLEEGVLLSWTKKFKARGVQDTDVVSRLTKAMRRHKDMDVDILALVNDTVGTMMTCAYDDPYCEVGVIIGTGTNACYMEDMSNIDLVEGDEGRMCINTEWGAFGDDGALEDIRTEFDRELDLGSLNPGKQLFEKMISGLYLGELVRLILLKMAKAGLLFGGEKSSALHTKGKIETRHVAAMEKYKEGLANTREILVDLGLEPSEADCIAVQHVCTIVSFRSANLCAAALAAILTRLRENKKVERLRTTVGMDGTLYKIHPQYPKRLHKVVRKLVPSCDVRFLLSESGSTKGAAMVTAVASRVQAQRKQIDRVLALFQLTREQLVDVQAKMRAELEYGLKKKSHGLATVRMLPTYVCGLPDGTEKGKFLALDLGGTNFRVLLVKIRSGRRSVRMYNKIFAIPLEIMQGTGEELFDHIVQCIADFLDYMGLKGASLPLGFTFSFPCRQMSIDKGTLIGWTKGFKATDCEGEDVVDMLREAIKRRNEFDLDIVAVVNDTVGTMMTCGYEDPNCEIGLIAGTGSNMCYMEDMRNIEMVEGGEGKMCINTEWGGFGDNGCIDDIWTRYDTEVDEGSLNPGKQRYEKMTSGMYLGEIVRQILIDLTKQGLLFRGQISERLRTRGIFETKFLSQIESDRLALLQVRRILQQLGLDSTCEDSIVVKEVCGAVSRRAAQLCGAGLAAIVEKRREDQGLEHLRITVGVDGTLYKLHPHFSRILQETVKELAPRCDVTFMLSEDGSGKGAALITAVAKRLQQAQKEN
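Dosing: single compound dose of 20 µM, 1% DMSO final / Test system: in-house human HKDC1 enzyme, G6PDH and diaphorase coupling enzymes / Quantity: 5 µg/mL HKDC1 final / Incubation: enzyme reaction 90 min, room temperature, in dark / Buffer or medium: pH 8.0 Tris with MgCl2 / Detection: coupled resazurin-to-resorufin fluorescence, Ex 525/Em 613 nm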
An asterisk follows results filed as active.

SMILES | HKDC1 activator
S=C(NCc1ccccn1)NN=Cc1ccccn1 | -44*
CCOC(=O)c1c(C)sc2c1N(C(=O)CCl)c1cc(Cl)ccc1S2 | 45
COC(=O)c1cc(C)nc2c1C(=O)C(=O)C=C2N1CCOCC1 | 68
CCN(CC)S(=O)(=O)c1cccc(C(=O)N/N=C(\C)c2ccc(O)cc2O)c1 | -43*
O=C(NN1CCOCC1)c1ccc(Cl)c([N+](=O)[O-])c1 | 36
COc1cc(N=c2ssnc2Cl)cc(OC)c1 | -51*
O=C(NCCc1ccccc1)C(c1cccs1)N(C(=O)CCl)c1ccc(Cl)cc1 (stereo not drawn) | 37
Cn1c2ccccc2c(=O)c2c(=O)n(-c3ccccc3)c(C3CCCCC3)nc21 | 43
O=C(O)c1cc(O)c2c(c1)[C@H]([C@H]1c3cc(C(=O)O)cc(O)c3C(=O)c3c(O[C@@H]4O[C@H](CO)[C@@H](O)[C@H](O)[C@H]4O)cccc31)c1cccc(OC3O[C@H](CO)[C@@H](O)[C@H](O)[C@H]3O)c1C2=O (stereo partly drawn) | 87
O=C1OC(c2ccccc2)=N/C1=C/c1cccc(OC(=O)c2cccs2)c1 | 39
CCOC(=O)c1ccc(NC(=O)CSc2n[nH]c(-c3ccncc3)n2)cc1 | 40
O=C(NCCC(=O)N1CCCC(C(F)(F)F)C1)c1ccc(Br)cc1 (stereo not drawn) | 36
O=C(O)c1ccccc1N=Nc1c(O)[nH]c2ccc([N+](=O)[O-])cc12 | 37
CC(C)(C=O)C1=CC(=O)c2ccccc2C1=O | 51
COc1cccc(OC)c1-c1nn2c(-c3cc(-c4ccccc4)n[nH]3)nnc2s1 | 44
CCC(Sc1nc(C)cc(C)n1)C(=O)NC1=NN=C(c2ccc(C)cc2)CS1 (stereo not drawn) | -149*
COc1ccc(/C=C/C(=O)NC(=S)NNC(=O)c2cnccn2)cc1 | -40*
CC(OC(=O)c1cc(O)c2ccccc2c1O)C(=O)Nc1ccc(C(N)=O)cc1 (stereo not drawn) | 39
O=C1C(=O)c2c(C(=O)c3ccccc3)coc2-c2ccccc21 | 51
Cc1ccccc1S(=O)(=O)c1c(C)cc(C)n(CC(C)C)c1=O | 71
O=C(O)c1ccc(NC2=C/C(=N/S(=O)(=O)c3ccccc3)c3ccccc3C2=O)cc1 | 72
CCCN(CCC)C(=S)NC(=O)c1ccc(-c2ccccc2)cc1 | -48*
O=C1C=CC(=O)c2c(O)c(N3CCN(CCOCCO)CC3)c(Br)c(O)c21 | 46
COc1ccc(CN2C=C3C(=O)C(C)(OC(=O)C4CCCC4)C(=O)C=C3C=C2c2ccsc2)cc1 (stereo not drawn) | 35
O=C(CSc1nnc(CCCN2C(=O)c3cccc4cccc(c34)C2=O)n1-c1ccccc1)N1CCN(CCO)CC1 | 42
SMILES | HKDC1 activator
O=C(O)c1ccc(N2C(=O)/C(=C/c3ccc(-c4ccc([N+](=O)[O-])cc4)o3)C=C2c2ccccc2)cc1 | 43
COC1=C(OC)C(=O)C(Sc2ccc3ccccc3c2)=CC1=O | 71
CCCC(=O)N1CCN(Cc2ccc3c(c2)OCO3)CC1 | -57*
COc1ccc(Oc2cc(C)nc(Cl)n2)nn1 | -78*
COC(=O)CCC(=O)OC1(C)C(=O)C2=CN(Cc3ccc4c(c3)OCO4)C(c3ccc(OC)cc3)=CC2=C(Br)C1=O (stereo not drawn) | 40
CC(C)(C)n1[nH]c2c3c(ccc2c1=O)C(=O)c1ccccc1C3=O | 42
CCOc1ccc2nc3cc(NCc4ccc(OC)cc4)ccc3c(N)c2c1 | 36
Cc1ccccc1/C=C/C(=O)c1ccc([N+](=O)[O-])o1 | 46
CCOC(=O)c1ccc(NC(=O)CSc2ccc(-c3ccccn3)nn2)cc1 | 37
COc1ccc(N=C2C(=S)N(c3ccc(OC)cc3)C(=NS(=O)(=O)c3ccccc3)N2c2ccccc2)cc1 | -69*
COC1=CC(=O)C=C(OC)C1=O | 66
COc1cc([N+](=O)[O-])ccc1-c1ccc(/C=C2\C(=O)ON=C2c2ccccc2)o1 | 44
N#C/C(C(N)=O)=c1/ccc2c(c1)N1C3=C(CCCC3)CC3CCCCC31N=2 (stereo not drawn) | 52
CCN1CCN(c2cc3c(nn2)Oc2ccccc2N3C)CC1 | -44*
COc1cc(-c2ccc(Nc3ccccc3C(=O)O)c(OC)c2)ccc1Nc1ccccc1C(=O)O | 42
O=C(O)CCNc1cc(N2CCN(C(=O)c3ccco3)CC2)c2noc3c2c1C(=O)c1ccccc1-3 | 39
COc1cc(/C=C2\SC(=O)N(c3cccc(Cl)c3)C2=O)cc([N+](=O)[O-])c1O | 51
CCOc1ccc2nc3cc(N=Nc4ccc(N)nc4N)ccc3c(N)c2c1 | 37
O=C(O)c1ccccc1-c1ccc(/C=c2\sc3nc4cc(Br)cnc4n3c2=O)o1 | 68
Cc1nc([N+](=O)[O-])c(Br)n1CC(=O)c1ccc2ccccc2c1 | 46
CCCCC(=O)NC(c1ccc(N(CC)CC)cc1)c1ccc2cccnc2c1O (stereo not drawn) | -46*
O=C1/C(=C\c2ccc(Cl)c(Cl)c2)CN(C(=O)CCN2CCOCC2)C/C1=C/c1ccc(Cl)c(Cl)c1 | 61
Cc1ccccc1Nc1nc(N)nc(CSc2nnc3sc4ccccc4n23)n1 | 36
CC1(OC(=O)C2CCCC2)C(=O)C=C2C=C(c3ccsc3)N(CCc3c[nH]c4ccccc34)C=C2C1=O (stereo not drawn) | 35
COc1cc(C2c3c([nH]c(=O)[nH]c3=O)Nc3ccc4ccccc4c32)cc(OC)c1OC (stereo not drawn) | 37
Cc1ccc(S(=O)(=O)N(C(=O)c2ccncc2)c2ccc(OC(=O)c3ccncc3)c3ccccc23)c(C)c1 | 38
